An excerpt weighted towards active compounds, which were near 0.61% of everything screened.
Xi reactivation = activators of X-chromosome reactivation in mouse fibroblasts. AID 743238. XiGFP mouse fibroblasts, % GFP-positive cells imaging, 3 d; cells co-treated with 5-aza-dC sensitizer; scaled so ellipticine positive control = 100%. hit rate 0.055% among 360,000. activation, % at 7.58 µM;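 active means mean normalized replicate activation at least 10% and every replicate at or above 10%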;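 further: 0% = median of on-plate neutral control wells and 100% = ellipticine 6 µM median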
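material = 68-5-11 XiGFP fibroblast line | medium = DMEM plus 5-aza-dC sensitizer | schedule = 3 days compound exposure | benchmarks = positive control ellipticine, 6 µM final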
E-sel inducer = E-selectin induction on HUVECs; P16581; HUVEC E-selectin immunofluorescence imaging; normalized: neutral wells 0, TNF-alpha wells 100; activation, % at 7.58 µM; hit rate 0.37% among 260,000;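 active means mean E-selectin-positive cell signal at least 10% of the positive control, reached in at least 60% of replicates, without over 20% cell loss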
Target sequence (P16581 whole entry, looked up): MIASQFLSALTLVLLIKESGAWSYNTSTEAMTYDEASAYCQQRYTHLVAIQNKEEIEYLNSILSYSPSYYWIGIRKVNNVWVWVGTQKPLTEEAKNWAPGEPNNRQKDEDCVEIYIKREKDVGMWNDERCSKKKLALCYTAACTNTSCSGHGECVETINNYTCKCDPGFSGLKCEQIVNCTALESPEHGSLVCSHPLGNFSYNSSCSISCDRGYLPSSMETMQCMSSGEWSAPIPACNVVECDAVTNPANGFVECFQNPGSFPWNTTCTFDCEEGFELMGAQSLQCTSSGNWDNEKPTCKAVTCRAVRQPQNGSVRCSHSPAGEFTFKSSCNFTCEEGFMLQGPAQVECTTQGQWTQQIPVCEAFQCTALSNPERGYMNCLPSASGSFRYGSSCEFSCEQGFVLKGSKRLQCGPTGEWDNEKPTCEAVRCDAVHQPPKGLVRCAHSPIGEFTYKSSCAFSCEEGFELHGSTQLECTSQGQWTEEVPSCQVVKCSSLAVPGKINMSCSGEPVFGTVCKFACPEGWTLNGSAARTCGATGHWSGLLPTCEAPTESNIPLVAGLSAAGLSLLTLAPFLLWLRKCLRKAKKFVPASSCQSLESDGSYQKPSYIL
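Test system: HUVEC; input: 3,000 HUVEC/well; measured by: immunofluorescence imaging; read-out: % PE-positive cells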
F508del corr = CFTR F508del correction in bronchial cells; hit rate 0.36% among 350,000; CFBE cells, YFP halide quenching; stimulated with forskolin plus potentiator P3; % fluorescence drop versus neutral controls; activity (quench increase), % at 7.58 µM;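 active means mean added fluorescence quench of at least 8% versus neutral control, with both replicates also reaching 8%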;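 further: cells transiently co-express mutant CFTR-F508del with the halide-sensitive YFP; corrector assay measuring rescue of mutant channel to the surface after 24 h compound exposure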
Numbers without * were called inactive; . = not tested or not shown.

SMILES	Xi reactivation	E-sel inducer	F508del corr
CC1=CC(C)(C)N(S(=O)(=O)c2ccc(F)cc2)c2ccccc21	.	.	3
CC(C)c1ccc(CN2CCN(S(=O)(=O)c3ccc(Cl)s3)CC2)cc1	0	0	30*
CCOC(=O)[C@@H]1[C@@H]2C=C[C@]3(O2)[C@H](C(=O)NCc2ccccc2)N(CCCCCCO)C(=O)[C@@H]13	.	.	10*
CN(C)CCNC(=O)c1cccc2nc3cccc(F)c3nc12	0	1	9.2*
C[C@H]1CN([C@@H](C)CO)C(=O)c2cc(NC(=O)NC3CCCCC3)ccc2O[C@@H]1CN(C)S(=O)(=O)c1ccc(Cl)cc1	0	449*	-1
CCCNC(=O)C1CCN(S(=O)(=O)c2c(C)noc2/C=C\c2ccc(OC)cc2)CC1	0	0	1
CN1C[C@H]2[C@@H](c3ccccc31)[C@@H](CO)N2S(=O)(=O)c1ccccc1	0	0	0
Cc1cc(NC(=O)CN2C(=O)NC3(CCCCCC3)C2=O)ccc1Br	0	0	32*
NS(=O)(=O)c1ccc(NNC(=O)c2ccc(Br)o2)c([N+](=O)[O-])c1	0	0	8.0*
CC(=O)c1cccc(NC(=O)C2=CN3CCS(=O)(=O)N=C3C=C2)c1	0	75*	-3
C[C@@H]1CN([C@H](C)CO)C(=O)c2ccccc2-c2ccccc2CO[C@@H]1CN(C)C(=O)Cc1ccccc1	0	0	-2
O=C(Nc1cccc(F)c1)N1CCCCN2[C@H](C1)[C@@H](c1ccc(-c3ccncc3)cc1)[C@@H]2CO	0	0	0
CC(=O)c1cc2c(cc1NS(=O)(=O)c1ccccc1C)OCO2	0	-1	-4
CCN(C(=O)CSc1nncn1-c1ccccc1)c1c(N)n(Cc2ccccc2)c(=O)[nH]c1=O	0	.	0
O=C(CN1C(=O)NC2(CCCC2)C1=O)Nc1nc(-c2ccc(F)cc2)cs1	.	0	.
C/C=C/c1cnc2c(c1)C(=O)N([C@@H](C)CO)C[C@@H](C)[C@H](CN(C)Cc1ccncc1)O2	0	0	1
O=C(CNC(=O)c1ccccc1)N=Nc1c(O)[nH]c2ccc(Br)cc12	0	.	-1
CCCN1C[C@@H](C)[C@@H](OC)CN(C)C(=O)c2ccc(NC(=O)c3cnccn3)cc2OC[C@@H]1C	0	0	-1
O=C(NC(=S)NNC(=O)c1ccccc1O)c1ccccc1	0	1	1
COc1ccc(S(=O)(=O)Nc2ccc3c(c2)C(=O)N([C@@H](C)CO)C[C@H](C)[C@H](CN(C)S(=O)(=O)c2ccc(Cl)cc2)O3)cc1	0	59*	-3
O=C(c1ccccc1F)N1CC[C@@H]2[C@H]1c1cc(Br)ccc1N[C@@H]2CO	0	0	6
Cc1ccc(S(=O)(=O)Nc2ccc3c(c2)C(=O)N([C@H](C)CO)C[C@H](C)[C@@H](CN(C)C(=O)c2ccccc2)OCCCC[C@H](C)O3)cc1	0	.	0
C[C@@H]1CN([C@@H](C)CO)S(=O)(=O)c2ccc(C#CC3CCCC3)cc2O[C@H]1CN(C)C(=O)c1cccc(F)c1	-1	-1	4
O=C(c1ccc(CS(=O)Cc2ccc(Cl)cc2)o1)N1CCN(c2cccc(Cl)c2)CC1 (centres undefined)	0	3	-1
COc1ccc(S(=O)(=O)Nc2ccc3c(c2)[C@@H]2C[C@@H](CC(=O)N(C)C)O[C@@H](CO)[C@@H]2O3)cc1	0	0	-1
SMILES	Xi reactivation	E-sel inducer	F508del corr
C[C@@H]1CN([C@H](C)CO)C(=O)c2cc(NS(=O)(=O)c3ccc(F)cc3)ccc2O[C@@H]1CN(C)Cc1ccc(C(=O)O)cc1	0	11	4
CC(C)NC(=O)N(C)C[C@H]1Oc2ccc(NC(=O)Cc3cn(C)c4ccccc34)cc2C(=O)N([C@H](C)CO)C[C@H]1C	0	-12	0
C[C@H](CO)N1C[C@H](C)[C@@H](CN(C)Cc2ccccc2)Oc2ccc(NC(=O)Nc3cccc4ccccc34)cc2CC1=O	0	2	1
O=C1NC(=Nc2ccccc2)S/C1=C\c1cccnc1	0	.	0
COc1cccc(-c2cccc(-c3nc(C(=O)NCC(F)(F)F)cc4c3[C@H](CCO)N([S@@](=O)C(C)(C)C)C4)c2)c1	0	1	11*
COc1ccc(N2CC(C(=O)Nc3ccc(S(=O)(=O)N4CCCC4)cc3)CC2=O)cc1 (centres undefined)	0	0	-2
C=CCn1c(SCC(=O)N(CC)C2CCS(=O)(=O)C2)nc2sc3c(c2c1=O)CCC3 (centres undefined)	137*	1	-1
COc1ccc(S(=O)(=O)Nc2ccc3c(c2)C(=O)N([C@@H](C)CO)C[C@@H](C)[C@H](CN(C)Cc2ccc(Oc4ccccc4)cc2)O3)cc1	-1	0	10*
CC(=O)NS(=O)(=O)c1ccc(NC(=O)CSc2ccc(Cl)cc2)cc1	0	.	9.6*

Screening data: PubChem, Broad Institute
